Measurements of several laboratories.
Lines come from different studies, so protocols differ.
Target: Homeodomain-interacting protein kinase 2 (HIPK2, Homo sapiens, UniProt Q9H2X6)
Observed: enzyme activity
Mode: inhibitor

Structure (SMILES)	method	concentration	remaining activity
Cc1cnc(NC2CCOCC2)nc1-n1cnc(C(=O)NC(CN)c2cc(F)cc(Cl)c2)c1 (stereo not drawn)	radiometric	1 µM	92%
COc1cc(Nc2cnc(C#N)c(O[C@H](C)CN(C)C)n2)ncc1-c1cnn(C)c1	radiometric	1 µM	89%
O=C(O)c1ccc2c(c1)nc(Nc1ccccc1)c1ncncc12	radiometric	1 µM	2%
Cc1ccc(C(=O)Nc2ccc(CN3CCN(C)CC3)c(C(F)(F)F)c2)cc1C#Cc1cnc2cccnn12		23.5 nM	100%
Nc1nc(Nc2ccccc2)sc1C(=O)c1c(F)cccc1F		10 µM	16%
Cc1sc(C(=O)NC2COC2)cc1-n1cc(NC(=O)Nc2c(F)cccc2Cl)cn1		10 µM	103%
O=C(O)c1ccc2c(c1)nc(NCCc1ccccc1)c1ncncc12	radiometric	1 µM	7%
Oc1cccc(-c2nc(N3CCOCC3)c3oc4ncccc4c3n2)c1		10 µM	18%
O=C(O)c1ccc2c(c1)nc(NCCc1ccccc1)c1ccncc12	radiometric	1 µM	4%
O=C(Nc1cnn(-c2csc(C(=O)NC3COC3)c2)c1)Nc1ccccc1Cl		5 µM	102%
O=C(O)c1ccc2c(c1)nc(Nc1ccc(Cl)cc1)c1ccncc12	radiometric	1 µM	-1%
CC(C)(C)c1nc2c(s1)c1nc(N)ncc1c1ccc(NS(=O)(=O)c3c(F)cccc3F)c(F)c12	radiometric	1 µM	80%
